Measurements reported in ChEMBL document CHEMBL3352478, “Novel benzopsoralen analogues: synthesis, biological activity and molecular docking studies” (2014).

Legend:
MDA-MB-231 = test: Antiproliferative activity against human MDA-MB-231 cells after 48 hrs by MTS assay; assay type: functional; conditions: MDA-MB-231, 48 h
Summary of the method: (§1)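 Cells were grown in DMEM with 1% penicillin/streptomycin and FBS (10% for MDA-MB-231, 15% for TCC-SUP). At 1×10^4 cells/mL, cells were exposed for 48 h to five compound concentrations freshly diluted from DMSO stocks (final DMSO <1%). MTS reagent was then added for 2 h at 37 °C, 5% CO2, and absorbance read at 490 nm. Viability was taken as % of control and GI50 read from dose-response curves; 3 independent cultures, 4 wells per concentration.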

[1] = Antiproliferative activity against human TCCSUP cells after 48 hrs by MTS assay; assay type: functional; conditions: TCC-SUP; summary of the method: as §1

GI50 (MDA-MB-231) [nM]	SMILES	GI50 [1] [nM]
82	Cc1c(Cl)c(=O)oc2cc3c(cc12)oc1ccccc13	243
198	CCOC(=O)/C=C/n1c2ccccc2c2cc(O)ccc21	25
49	Cc1cc(=O)oc2c1ccc1c3ccccc3sc12	253
421	Cc1c(Cl)c(=O)oc2cc3[nH]c4ccccc4c3cc12	149
460	Cc1c(Cl)c(=O)oc2c1ccc1c3ccccc3sc12	311
